# Compound activity from PubChem.
# OX1R antag-1: antagonists of human orexin 1 receptor; O43613; CHO/OX1R cells, Fluo-8 calcium fluorescence, orexin A; inhibition, % at 5 µM; actives 0.43% (n = 330,000); AID 434989;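 active = inhibition above its plate's threshold, mean inhibition of all tested compounds on the plate plus 3 SD, cut at about 37% in these data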;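 also: 0% = orexin A challenge wells and 100% = SB-334867-A antagonist wells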
# GPR7 antag: antagonists of human GPR7 (neuropeptides B/W receptor 1); P48145; GPR7-expressing cells, fluorescence antagonist assay; inhibition, % at 4.4 µM; actives 1.1% (n = 290,000); AID 1861; in the data active = inhibition above about 16%, passing the limit was not always enough;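 also: cells stimulated with the agonist NPW; 0% = agonist with vehicle and 100% = vehicle without agonist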
# Target sequence (P48145 whole entry, looked up): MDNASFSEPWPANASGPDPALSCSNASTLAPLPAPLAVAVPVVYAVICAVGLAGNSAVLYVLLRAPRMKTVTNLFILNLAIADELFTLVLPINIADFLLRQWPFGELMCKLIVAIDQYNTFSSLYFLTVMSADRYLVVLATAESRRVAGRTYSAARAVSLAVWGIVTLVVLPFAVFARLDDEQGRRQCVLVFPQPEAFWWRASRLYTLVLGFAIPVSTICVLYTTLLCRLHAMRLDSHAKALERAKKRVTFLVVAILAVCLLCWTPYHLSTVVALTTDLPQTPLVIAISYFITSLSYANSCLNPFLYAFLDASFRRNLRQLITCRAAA
# OX1R antag-2: antagonists of human orexin 1 receptor (OX1R). OX1R-expressing cells, FRET antagonist read-out. inhibition, % at 6.6 µM. actives 1.8% (n = 330,000). AID 485270; in the data active = inhibition mostly above about 38%, no sharp cut-off; inactive = mostly below about 40%;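 also: 0% = agonist challenge alone and 100% = reference antagonist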
# GalR3 antagonist: antagonists of human GalR3 | HEK293 GalR3-CNG cAMP membrane potential fluorescence; galR3 body fused to GalR1 C-terminus | actives 0.44% (n = 360,000) | O60755 | AID 651719 | inhibition, % at 3 µM;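 active = inhibition above the screen-wide average plus 3 SD, cut at about 13% in these data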;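 also: forskolin and galanin both at EC90 stimulate the cells; cAMP rise reported by CNG channel membrane potential dye signal; 0% = forskolin plus galanin with DMSO and 100% = forskolin alone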
# Target sequence (O60755 1-299 limits assumed): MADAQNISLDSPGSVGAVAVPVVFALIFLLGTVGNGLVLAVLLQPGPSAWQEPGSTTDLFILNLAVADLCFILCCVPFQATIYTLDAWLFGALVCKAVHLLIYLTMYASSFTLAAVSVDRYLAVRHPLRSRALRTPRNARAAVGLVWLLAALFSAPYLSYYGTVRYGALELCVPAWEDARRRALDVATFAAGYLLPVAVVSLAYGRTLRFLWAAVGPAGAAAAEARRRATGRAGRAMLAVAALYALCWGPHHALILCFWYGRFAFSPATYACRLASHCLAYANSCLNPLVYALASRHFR
# CHO parental Ca: counter-screen: ATP calcium response change in parental CHO cells | parental CHO-K1, ATP-induced calcium, Fluo-8 fluorescence | inhibition, % at 5.6 µM | actives 0.63% (n = 330,000) | AID 463079;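 active = inhibition above that plate's mean sample inhibition plus 3 SD, cut at about 26% in these data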;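 also: 0% = ATP-challenged DMSO wells and 100% = DMSO wells without ATP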
#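 Assay system: parental CHO cells; Read-out basis: percent inhibition of ATP-evoked calcium rise, normalized to controls; Benchmarks: ATP and no-ATP DMSO wells; Compound dosing: single nominal dose of 5.6 µM per compound; Signal: Fluo-8 calcium dye fluorescence; Also added: ATP as calcium-mobilizing challenge; Repeats: singlicate.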
# An asterisk follows results filed as active; nt = not tested or not shown; ! = a repeat was not active. Hits are enriched below; roughly 3.1% of the tested compounds scored in any of these assays.
SMILES,OX1R antag-1,GPR7 antag,OX1R antag-2,GalR3 antagonist,CHO parental Ca
COc1ccc(-[n+]2c(-c3ccccc3)cc(-c3ccccc3)cc2-c2ccccc2)cc1,1,nt,25,-14,22
COC(=O)C1=C(c2cccc(OC)c2OC)C[C@@H]2CC[C@H]1N2C(=O)NCc1ccco1,-32,nt,8,0,-13
O=C1NC(=O)N(c2ccc3c(c2)OCO3)C(=O)/C1=C\c1ccc(-c2ccccc2C(=O)O)o1,-14,-19,32,2,-4
O=[N+]([O-])c1ccc(-[n+]2c(-c3ccccc3)cc(-c3ccccc3)cc2-c2ccccc2)cc1,-17,15,29,-8,-9
COC(=O)C1=C(c2ccccc2OCc2ccccc2)C[C@@H]2CC[C@H]1N2C(=O)NCc1cccc(F)c1,35,nt,41*,-8,-28
NC(=O)c1cc(N2CC2)c([N+](=O)[O-])cc1[N+](=O)[O-],5,nt,74*,-1,1
O=C(NCCN1CCC2(CC1)C(=O)NCN2c1ccccc1)C(c1ccccc1)c1ccccc1,nt,nt,nt,-7,nt
O=C(CCCN1CCC2(CC1)C(=O)NCN2c1ccccc1)c1ccc(F)cc1,106*,102*,10,-9,99*
O=C1NS(=O)c2cc([N+](=O)[O-])cc([N+](=O)[O-])c21 (stereo not given),-1,-7,67*,-2,-8
N#Cc1ccc2nc(-c3ccc(CN4CCC(n5c(=O)[nH]c6cc(Cl)ccc65)CC4)cc3)c(-c3ccccc3)nc2c1,nt,nt,nt,-4,nt
C[CH2][Hg][S]c1ccccc1C(=O)O,89*,nt,3,-7,73*
CCC(=NCCOc1ccc(Cl)cc1)c1c(O)n(C)c(=O)n(C)c1=O,54*,-2,19,0,50*
O=[N+]([O-])c1ccccc1-c1cc(-c2ccccc2)cc(-c2ccccc2)[n+]1Cc1ccccc1Cl,70*,nt,34,-12,68*
c1ccc2c(c1)[IH]c1ccccc1-2,nt,nt,nt,86*,nt
CN1OC[C@@H]2CN3C4(C[C@@H]21)c1ccccc1C3(c1ccccc1)c1ccccc14,nt,nt,nt,-8,nt
COC12C(COC(N)=O)C3=C(C(=O)C(C)=C(N)C3=O)N1CC1C2N1C (stereo not given),4,-6,57*,-5,-6
CC(C)OCCCNC(=O)c1c(N)n(CC2CCCO2)c2nc3ccccc3nc12 (stereo not given),-21,15*,12,-3,-24
CC(C)C(=O)c1cn(Cc2ccccc2C#N)c2ccccc12,-23,-1,34,-4,-36
C[C@@H]1O[C@@H](O[C@@H]2C=C3CCC4C(CC[C@]5(C)[C@@H](c6ccc(=O)oc6)CC[C@]45O)[C@@]3(C)CC2)[C@H](O)[C@H](O)[C@H]1O (stereo not given in full),-14,nt,10,16*,-7
O=C(c1c[nH]cc1-c1ccccc1)c1cccc2ccccc12,41,0,25,0,40*
CN(C(=O)COC(=O)c1cn(C)c2ccccc12)C1CCCCC1,22,nt,38*,-8,-12
Oc1cc(Cl)ccc1Oc1ccc(Cl)cc1Cl,25,nt,45*,-6,67*
CC(C)COC(=O)c1ccccc1C(=O)OCC(C)C,-8,nt,7,-6,-14
Cc1ccc2nc(-c3ccc(CN4CCC(n5nnc6ccccc65)CC4)cc3)c(-c3ccccc3)nc2c1,nt,nt,nt,-3,nt
CN1C(=O)NC(=O)C(N=Nc2ccc(Cl)cc2)C1=O (stereo not given),nt,nt,nt,-3,nt
SMILES,OX1R antag-1,GPR7 antag,OX1R antag-2,GalR3 antagonist,CHO parental Ca
Cc1ccc(C(=O)NCCN2CCC3(CC2)C(=O)NCN3c2ccccc2)cc1,nt,nt,nt,-8,nt
COC(COC(N)=O)C1=C(N2CC2)C(=O)C(C)=C(N2CC2)C1=O (stereo not given),nt,nt,nt,-2,nt
Cc1nc2cc(C(F)(F)F)ccc2n1C1CCN(Cc2nnnn2CCc2ccccc2)CC1,-19,20*,4,-2,-5
O=C(Nc1ccccc1)N1Cc2cc(Br)ccc2-n2nncc2C1,nt,nt,nt,-8,nt
Clc1ccc(COC(Cn2ccnc2)c2ccc(Cl)cc2Cl)c(Cl)c1 (stereo not given),39*!,13,25*!,nt,43*!
COc1cc2c(cc1OC)[C@H]1C(=O)c3ccc4c(c3O[C@H]1CO2)C[C@@H](C(C)(C)O)O4,23,nt,13,-9,7
Cc1nc2cc([N+](=O)[O-])ccc2c(=O)n1-c1ccccc1[N+](=O)[O-],-19,2,53*,-8,-9
COc1cccc(N2C(=O)/C(=C/c3ccc(C)o3)C(=O)NC2=S)c1,0,5,-10,-8,1
C[C@]12CC[C@@H](O)CC1=CCC1C2CC[C@@]2(C)C1C[C@@H](F)[C@@H]2O (stereo not given in full),15,nt,5,-7,16
O=C(Nc1nccs1)C(Cl)(Cl)Cl,-13,-11,7,-7,-8
Cc1cccc(N=C2c3cc([N+](=O)[O-])ccc3-c3c2cc([N+](=O)[O-])cc3[N+](=O)[O-])c1,nt,nt,nt,-3,nt
Oc1ccc(-[n+]2c(-c3ccccc3)cc(-c3ccccc3)cc2-c2ccccc2)cc1,37,nt,20,-2,44*
CC[C@@]1(O)C(=O)OCc2c1cc1n(c2=O)Cc2cc3c(NC(=O)CN)cccc3nc2-1,11,11,38*,-10,-6
C[C@@H]1O[C@@H](O[C@H]2C[C@@H](O)[C@]3(CO)[C@H]4[C@H](O)C[C@]5(C)[C@@H](C6COC(=O)C6)CC[C@]5(O)[C@@H]4CC[C@]3(O)C2)[C@H](O)[C@H](O)[C@H]1O (stereo not given in full),0,-10,9,22*,-1
COc1cc(/C=C(/C)[N+](=O)[O-])ccc1OCc1ccccc1Cl,37,2,29,nt,54*
CC[C@@]1(O)C(=O)OCc2c1cc1n(c2=O)Cc2cc3ccccc3nc2-1,-5,-9,55,nt,-8
O=C1OCc2cc(N=Nc3c(O)[nH]c(=O)[nH]c3=O)ccc21,-1,-6,42*,0,-7
Clc1ccc(C[n+]2c(-c3ccccc3)cc(-c3ccccc3)cc2-c2ccccc2)cc1,63*,nt,3,-9,63*
Cc1ccc(C2CC3CCC(C2)N3Cc2ccccc2F)cc1 (stereo not given),nt,16,nt,-11,nt
CN[C@@H]1C[C@@H](c2ccc(Cl)c(Cl)c2)c2ccccc21,-7,47*,-2,nt,7
CC(=O)OC1CC(OC2C(O)CC(OC3C(O)CC(OC4CCC5(C)C(CCC6C5CCC5(C)C(C7=CC(=O)OC7)CCC65O)C4)OC3C)OC2C)OC(C)C1OC1OC(CO)C(O)C(O)C1O (stereo not given),nt,nt,nt,22*,nt
Cc1ccc2c(c1N)C(=O)c1ccccc1C2=O,19,nt,40*,-7,4
